Molecules are shown by their SMILES. The source made the active and inactive calls. The calls are words filed in the database; no cut-off is given here.

This note sets out measurements from ChEMBL document CHEMBL4680142, “Thiazolidine-2,4-dione-based irreversible allosteric IKK-β kinase inhibitors: Optimization into in vivo active anti-inflammatory agents” (Eur J Med Chem, 2020).

Format in all cases: functional, cell-based
In test [1] the test system is RAW264.7. Put plainly: Antiinflammatory activity against mouse RAW264.7 cells assessed as reduction in LPS-induced PGE2 production at 0.1 to 1 uM incubated for 1 hr followed by LPS stimulation and measured after 24 hrs by ELISA. The conditions noted are these: dose 0.1-1 µM, time 25.0 hrs. An outline of the steps: (§1)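 RAW 264.7 cells (DMEM, 10% FBS, 37 °C, 5% CO2) plated at 2×10^5 cells/mL and left overnight. Compounds (0.1, 1, 10 µM) or NS-398 given for 1 h, then LPS 10 ng/mL for 24 h. Culture medium assayed by ELISA: competitive colorimetric for PGE2/TNF-α, mouse DuoSet for TNF-α/IL-6. IC50 is the concentration lowering the mediator to 50%.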
(In general: ELISA stands for enzyme-linked immunosorbent assay.)

The subject of test [2] is RAW264.7. Put plainly: Antiinflammatory activity against mouse RAW264.7 cells assessed as reduction in LPS-induced TNF-alpha level at 0.1 to 1 uM incubated for 1 hr followed by LPS stimulation and measured after 24 hrs by ELISA. The following applies: dose 0.1-1 µM, time 25.0 hrs. An outline of the steps:
as §1

The test system of test [3] is RAW264.7. Put plainly: Antiinflammatory activity against mouse RAW264.7 cells assessed as reduction in LPS-induced PGE2 production at 0.1 uM incubated for 1 hr followed by LPS stimulation and measured after 24 hrs by ELISA. The following applies: time 25.0 hrs. An outline of the steps:
as §1

Consider `CN1CCN(CCCCCOc2cccc(N3C(=O)S/C(=C\c4ccc(Oc5ccc([N+](=O)[O-])cc5)cc4)C3=O)c2)CC1`, for which the outcome in test [1] was inactive.

As for `CN1CCN(CCCOc2ccc(N3C(=O)S/C(=C\c4ccc(Oc5ccc(C#N)cc5)cc4)C3=O)cc2)CC1`, the inhibition entry in test [2] was “inactive”. In test [3], the result was Active.
